Assay outcomes: PubChem, Broad Institute
PDI turbidity = blocks human protein disulfide isomerase activity; P07237; PDI insulin aggregation turbidity, A650, 90 min; inhibition, % at 10 µM; hit rate 0.052% among 350,000; AID 588391;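 active means mean inhibition across replicates of 30% or more, whatever share of single replicates reach that level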
FN deposit inh = fibronectin deposition inhibition; AH1F fibroblasts, Alexa488-fibronectin deposition fluorescence, overnight; inhibition, % at 12.6 µM; hit rate 0.086% among 350,000;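 active means mean inhibition across replicates of 30% or more, regardless of how many single replicates reach that level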;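 further: positive control wells lacked labelled fibronectin entirely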
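Schedule: 1 h cell adhesion before compound, then overnight fibronectin incubation; test system: AH1F fibroblast monolayer depositing Alexa488-labelled fibronectin into matrix; quantity: 10000 AH1F cells per well; probe or stimulus: fluorescent fibronectin at 24 nM final; signal: fluorescence, ex 485 nm, em 525 nm; evaluation: percent inhibition as loss of matrix-bound fibronectin fluorescence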
SIRT5 block = blocks human SIRT5 desuccinylation of peptide; Q9NXA8; Purified SirT5, succinyl-peptide AMC, trypsin-coupled fluorescence; inhibition, % at 15 µM; hit rate 1.1% among 330,000; AID 652115; in the data active means inhibition above about 15%
AF4-AF9 inh = MLL-AF4/AF9 protein interaction inhibition. hit rate 0.47% among 350,000. AlphaScreen, biotin-AF4 peptide binding to FLAG-AF9. P42568. inhibition, % at 10 µM;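 active means every replicate reaching a set inhibition limit, whatever the replicate mean, cut at about 25% in these data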;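 further: 0% = plate neutral control median and 100% = total signal loss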
ERp5 inh = inhibitors of human ERp5; Q15084; ERp5 insulin aggregation, absorbance 650 nm, 90 min; inhibition, % at 9.99 µM; hit rate 0.05% among 350,000;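 active means mean replicate inhibition above about 25%, with every replicate also reaching it, limit read from the data, passing the limit was not always enough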
Target sequence (Q15084 whole entry, looked up): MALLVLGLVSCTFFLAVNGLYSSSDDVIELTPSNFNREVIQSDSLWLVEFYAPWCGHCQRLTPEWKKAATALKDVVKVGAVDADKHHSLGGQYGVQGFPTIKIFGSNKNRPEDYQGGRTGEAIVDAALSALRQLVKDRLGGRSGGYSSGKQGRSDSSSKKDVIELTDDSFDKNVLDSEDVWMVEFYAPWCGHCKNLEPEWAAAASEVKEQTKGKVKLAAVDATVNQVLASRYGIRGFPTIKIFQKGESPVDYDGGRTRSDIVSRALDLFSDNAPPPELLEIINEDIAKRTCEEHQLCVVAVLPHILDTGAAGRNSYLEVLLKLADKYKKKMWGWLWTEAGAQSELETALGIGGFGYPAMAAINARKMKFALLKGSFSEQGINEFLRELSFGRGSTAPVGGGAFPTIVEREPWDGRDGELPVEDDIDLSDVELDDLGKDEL
Starred values were filed as active, the others as inactive; / = no result shown; ! = a repeat was not active. An excerpt weighted towards active compounds, which were near 1.3% of everything screened.

SMILES | PDI turbidity | FN deposit inh | SIRT5 block | AF4-AF9 inh | ERp5 inh
CN(C)CCNc1ccc(CO)c2sc3ccc(O)cc3c(=O)c12 | 6 | 0 | / | 15 | -8
CCCN(CCC)Cc1c(C(=O)N/N=C/C(C)=C\c2ccccc2)nnn1-c1nonc1N | -1 | -1 | 16* | -1 | -3
CC(C)C#Cc1cnc2c(c1)C(=O)N([C@@H](C)CO)C[C@@H](C)[C@H](CN(C)C(=O)c1ccccc1F)O2 | / | -6 | 5 | 0 | 32*
CC1Cc2nc(SCC(=O)N3CCN(c4ccccc4)CC3)n(CCc3ccccc3)c(=O)c2S1 (stereo unspecified) | / | 1 | -1 | 2 | -1
O=[N+]([O-])c1ccc(N=Nc2ccc(O)cc2O)cc1 | 0 | -2 | / | / | /
C/C=C/c1ccc2c(c1)O[C@H](CN(C)Cc1ccc(C(=O)O)cc1)[C@@H](C)CN([C@H](C)CO)S2(=O)=O | / | / | -1 | 0 | 8
CCOc1ccc(OCCSc2ccc(S(=O)(=O)N3CCN(C)CC3)cn2)cc1 | -1 | -2 | -2 | 27* | 1
O=c1nccc(N/N=C/c2ccccc2)[nH]1 | -3 | 7 | 24* | 5 | 3
O=C(O)C[C@H]1C[C@H]2c3cc(NC(=O)C4CCOCC4)ccc3O[C@H]2[C@@H](CO)O1 | / | -5 | 1 | -1 | 3
COc1ccc2c(CN(Cc3ccccc3)Cc3ccccc3)cc(=O)oc2c1 | / | 0 | 1 | -4 | -3
CN(C)c1ccc(NC(=O)Cn2cc3c(n2)CCCC3)cc1 | / | 4 | / | 31* | 3
COc1ccc2c3c(n(C)c2c1)[C@H](CO)NCC31CN(Cc2ccccc2Cl)C1 | / | 5 | -4 | 43* | 2
Clc1ccc(-c2ccn[nH]2)cc1 | 3 | -1 | 0 | -1 | -7
C#CCOCCOCCOCCNc1nc(N2CCN(C(=O)[C@H](CC(N)=O)n3cc(C(N)[C@@H](C)CC)nn3)CC2)nc(N2CCN(C(=O)[C@H](CCCCN)n3cc([C@@H](N)CC(N)=O)nn3)CC2)n1 (stereo partly specified) | 8 | 10 | -2 | 10 | 0
CCC(=O)Nc1ccc2c(c1)OC[C@H](C)N(Cc1cccnc1)C[C@H](C)[C@H](OC)CN(C)C2=O | / | -8 | 10 | -26 | 29*
O=C(N[C@H]1CC[C@@H](CCNS(=O)(=O)c2ccc(F)cc2)O[C@@H]1CO)C1CCC1 | / | -1 | 18* | 0 | -2
CCc1nnc(NC(=O)CSc2sc3c(O)cc(=O)[nH]c3c2C#N)s1 | -8 | 0 | 29* | -2 | 3
COc1cccc(CN2CCN(C(=O)c3ccc(-c4ccccc4)cc3)CC2)c1OC | 6 | 32* | -2 | -1 | -2
Cc1nn2c(N3CCN(C)CC3)c3c(nc2c1-c1ccccc1)CCCC3 | 0 | -12 | -3 | 7 | -1
CC(=O)Nc1cc(-c2cccc(C(=O)NCCN(C)C)c2)cn2c(-c3ccccc3)cnc12 | 1 | 8 | / | -8 | -1
CN(C)C(=O)[C@@H]1[C@@H](CO)[C@@H]2Cn3c(ccc(-c4ccc(F)cc4)c3=O)[C@H]1N2CCc1ccccc1 | / | / | 1 | 2 | -2
NNC(=O)Nc1cccc(C(F)(F)F)c1 | -5 | -3 | 41* | 1 | 1
CC(C)COC(=O)N(C)C[C@@H]1OCc2ccccc2-c2c(n(C)c3ccccc23)C(=O)N([C@@H](C)CO)C[C@H]1C | / | -11 | 6 | 0 | 1
CCCC(=O)N1CC2(C1)CN(C(=O)C1CC1)[C@@H](CO)c1[nH]c3cc(OC)ccc3c12 | / | / | -1 | -2 | 0
CCCn1c(Nc2ccccc2)nc2ccccc21 | -3 | 5 | / | / | /
SMILES | PDI turbidity | FN deposit inh | SIRT5 block | AF4-AF9 inh | ERp5 inh
Cc1noc(C)c1S(=O)(=O)Nc1cccc2c1O[C@H](CN(C)C(=O)Nc1ccc(C(F)(F)F)cc1)[C@H](C)CN([C@@H](C)CO)C2=O | / | / | 0 | 2 | 63*
O=C(N/N=C/c1ccc(N2CCOCC2)c([N+](=O)[O-])c1)c1ccc(F)cc1 | -6 | 3 | / | / | /
O=C(C[C@@H]1CC[C@@H]2[C@H](COC[C@H](O)CN2S(=O)(=O)c2cccc(F)c2)O1)NCc1ccc2c(c1)OCO2 | / | -8 | 0 | 4 | 4
O=C(c1ccc2c(c1)OCO2)N1CC(=O)N2[C@H](CO)[C@H](c3ccc(C#CCC4CCCC4)cc3)[C@@H]2C1 | / | / | 26* | 5 | -3
O=C(NC1CCCC1)[C@H]1[C@H](CO)[C@H]2Cn3c(ccc(-c4ccncc4)c3=O)[C@H]2N1CCc1ccccc1 | / | / | 19* | 1 | -4
COc1cc2c(cc1OC)CN(C(=O)[C@@H]1[C@H]3C(=O)O[C@H](c4ccccc4)[C@H](c4ccccc4)N3[C@H](c3ccc(OCCO)cc3)[C@@]13C(=O)Nc1ccc(C#CCNC(N)=O)cc13)CC2 | / | / | 23* | -2 | 3
O=C(NCC(c1ccco1)N1CCN(c2ccccc2F)CC1)C(=O)NC1CCCCC1 (stereo unspecified) | 9 | 4 | 2 | -9 | 1
CC(C)N1CCc2c(sc(NC(=O)c3ccc(S(=O)(=O)N(C)CC4CCCO4)cc3)c2C(N)=O)C1 (stereo unspecified) | 11 | -4 | -2 | 2 | 1
COc1ccc(NC(=O)N(C)C[C@@H]2Oc3cc(C#CCC(C)C)ccc3S(=O)(=O)N([C@H](C)CO)C[C@H]2C)cc1 | / | / | 25* | / | -4
O=C(CCN1C(=O)/C(=C/c2cccs2)SC1=S)Nc1ccc(O)cc1 | 11 | -2 | -1 | 1 | -6
Cc1ccc(S(=O)(=O)N2CCOCC2)cc1NC(=O)COC(=O)c1n[nH]c(=O)c2ccccc12 | 1 | 6 | 16* | -1 | -2
C[C@@H]1CN([C@H](C)CO)C(=O)c2cccc(NC(=O)Nc3ccc(C(F)(F)F)cc3)c2O[C@H]1CN(C)C(=O)Nc1cccc2ccccc12 | / | 11 | 27* | 5 | 10
C[C@H](CO)N1C[C@H](C)[C@H](CN(C)Cc2cccc3c2OCCCO3)OCc2ccccc2-c2ccccc2C1=O | / | -13 | -2 | 6 | -1
CCCCn1c(N)c(N(CCOC)C(=O)COC(=O)c2cc(CCC)c(C)s2)c(=O)[nH]c1=O | 5 | 1 | -3 | 41* | 1
Fc1ccc2cnc(CCO[C@H]3CCCCO3)cc2c1 | 6 | 16 | -1 | 49* | 3
CCOc1ccc(NC(=S)NC23CC4CC(CC(C4)C2)C3)cc1 | 4 | -10 | 0 | -6 | -3
COc1ccc(OC)c(NC(=O)CN2C(=O)C(C)N(c3ccc(C)cc3)C2=O)c1 (stereo unspecified) | 2 | 6 | 1 | -12 | -11
CC(C)(O)c1[nH]c2ccc(C#N)cc2c1C(C)(C)O | / | 19 | / | 46* | 2
CN(C)c1ccc(/C=C/C(=O)c2ccc(O)cc2)cc1 | 27 | -3 | 0 | -11 | 3
CC1CN(C)C(C)c2c1oc1ccc([N+](=O)[O-])cc21 (stereo unspecified) | -1 | 4 | -1 | -1 | -2
COCC(C)NC(=O)c1ccc(N(C)C)cc1 (stereo unspecified) | 17 | 2 | / | / | /
CCN1C(=O)C2C(c3ccccc3F)NC(Cc3ccc(O)cc3)(C(=O)OC)C2C1=O (stereo unspecified) | 53* | -5 | / | / | /
Nc1c(/C=C2/C=CC(=O)C(O)=C2)c(=O)nc2sc(CC(=O)N3CCCC3)nn12 | -3 | 12 | 29* | -2 | 0
CSCCC(NS(=O)(=O)c1ccccc1F)C(=O)NNC(=O)c1csc(N2CCOCC2)n1 (stereo unspecified) | -2 | -4 | 17* | -9 | -4
C[C@@H]1CN([C@@H](C)CO)C(=O)c2cc(C#CCN(C)C)cnc2O[C@H]1CN(C)Cc1ccc(-c2ccccc2)cc1 | / | / | -2 | 34*! | 0
COc1ccc(C[C@H]2CN3C(=NC[C@@H]3Cc3ccccc3)N2CCNC(=O)c2ccc(C)c(Br)c2)cc1 | 11 | / | / | / | /
